Data from ChEMBL document CHEMBL1681752, “Discovery of novel (4-piperidinyl)-piperazines as potent and orally active acetyl-CoA carboxylase 1/2 non-selective inhibitors: F-Boc and triF-Boc groups are acid-stable bioisosteres for the Boc group” (Bioorg Med Chem, 2011).

Experiments:
Acetyl-CoA carboxylase [1] = molecular target: Acetyl-CoA carboxylase (Rattus norvegicus, UniProt P11497+Q1HEC0); test: Inhibition of rat ACC1/2 assessed as malonyl-CoA synthesis; type: protein assay
Summary of the method: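 Rat liver cytosolic ACC is preincubated with compound or DMSO for 30 min at 37 °C in Tris acetate pH 7.5 buffer. The reaction uses the liver-ACC substrate mix: 2.12 mM ATP, 18.2 mM NaHCO3 and [14C]acetyl-CoA. Residual acetyl-CoA is removed as acetyl-carnitine on cation-exchange resin, and [14C]malonyl-CoA in the eluate is counted. IC50 is the mean of at least two experiments.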

HepG2 = test: Inhibition of fatty acid synthesis in human HepG2 cells assessed as [14C]acetate incorporation after 2 hrs by liquid scintillation counter; type: functional, cell-based; details: HepG2, 2 h
Summary of the method: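 HepG2 cells are plated at 3 × 10^5/well and grown 48 h in DMEM/10% FBS. They are serum-starved 1 h in DMEM with 1.5% BSA, with or without compound. Radiolabelled acetate is added for 2 h. Cells are washed, then saponified with KOH for 2 h at 70 °C. After hexane washes and acidification to pH <2, fatty acids are extracted into hexane.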

Acetyl-CoA carboxylase [2] = molecular target: Acetyl-CoA carboxylase (Homo sapiens, UniProt Q13085+O00763); test: Inhibition of human ACC1/2 assessed as [14C]malonyl-CoA synthesis; type: protein assay
Summary of the method: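 Enzyme source: human liver cytosol, ammonium sulfate precipitated (30%) and anion-exchange purified in MOPS pH 7.5 buffer. It is preincubated with compound or DMSO for 30 min at 37 °C in Tris acetate pH 7.5 buffer. Substrates are 2.12 mM ATP, 18.2 mM NaHCO3 and [14C]acetyl-CoA. Unreacted acetyl-CoA is converted to acetyl-carnitine and retained on cation-exchange resin, and eluted [14C]malonyl-CoA is counted. IC50 is the mean of at least two experiments.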

[3] = Metabolic stability in human liver microsomes assessed as compound recovery after 15 mins by LC-MS/MS; type: ADME, Microsome; details: read-out: Stability
Summary of the method: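 Compound is incubated at 37 °C with 1 mg/mL human liver microsomes in phosphate buffer with an NADPH-generating system (glucose-6-phosphate, NADP, G6P dehydrogenase) plus MgCl2 and KCl. Levels at 0 and 15 min are measured by LC–MS/MS, and percent remaining is taken from their ratio.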

[4] = Chemical stability of the compound in simulated gastric media assessed as compound recovery at pH 1.2 after 3 hrs by HPLC method; type: physicochemical; details: read-out: Stability
Summary of the method: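 Acid stability: compound is held in aqueous solution at pH 1.2 for 3 h at 37 °C. Parent remaining is quantified by HPLC.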

CC(=O)N1CCC(C(=O)N2CCC(N3CCN(C(=O)c4cc(-c5ccc(C)cc5)nc(-c5ccc(C)cc5)c4)CC3)CC2)CC1
IC50 (Acetyl-CoA carboxylase [1]): 70 nM

CC(=O)N1CCC(C(=O)N2CCC(N3CCN(C(=O)c4cc(-c5ccc(C)cc5)nc(-c5ccc6[nH]c(C)c(C)c6c5)c4)CC3)CC2)CC1
IC50 (HepG2): 294 nM
IC50 (Acetyl-CoA carboxylase [2]): 33 nM

CCNC(=O)Nc1sc2ccccc2c1C(=O)N1CCN(C2CCN(C(C)=O)CC2)CC1
IC50 (Acetyl-CoA carboxylase [2]): 1864 nM

CCNC(=O)Nc1sc2ccccc2c1C(=O)N1CCN(C2CCN(C(=O)CC)CC2)CC1
IC50 (Acetyl-CoA carboxylase [2]): 597 nM

CCCC(=O)N1CCC(N2CCN(C(=O)c3c(NC(=O)NCC)sc4ccccc34)CC2)CC1
IC50 (Acetyl-CoA carboxylase [2]): 242 nM

CCCCC(=O)N1CCC(N2CCN(C(=O)c3c(NC(=O)NCC)sc4ccccc34)CC2)CC1
IC50 (Acetyl-CoA carboxylase [2]): 207 nM

CCNC(=O)Nc1sc2ccccc2c1C(=O)N1CCN(C2CCN(C(=O)CC(C)C)CC2)CC1
IC50 (Acetyl-CoA carboxylase [2]): 144 nM

CCNC(=O)Nc1sc2ccccc2c1C(=O)N1CCN(C2CCN(C(=O)C(C)C)CC2)CC1
IC50 (Acetyl-CoA carboxylase [2]): 131 nM

CCNC(=O)Nc1sc2ccccc2c1C(=O)N1CCN(C2CCN(C(=O)C3CCCCC3)CC2)CC1
IC50 (HepG2): 146 nM
IC50 (Acetyl-CoA carboxylase [2]): 81 nM

CCNC(=O)Nc1sc2ccccc2c1C(=O)N1CCN(C2CCN(C(=O)C(C)(C)C)CC2)CC1
IC50 (HepG2): 450 nM
IC50 (Acetyl-CoA carboxylase [2]): 109 nM

CCNC(=O)Nc1sc2ccccc2c1C(=O)N1CCN(C2CCN(C(=O)OC)CC2)CC1
IC50 (Acetyl-CoA carboxylase [2]): 175 nM

CCNC(=O)Nc1sc2ccccc2c1C(=O)N1CCN(C2CCN(C(=O)OCC)CC2)CC1
IC50 (HepG2): 228 nM
IC50 (Acetyl-CoA carboxylase [2]): 55 nM

CCNC(=O)Nc1sc2ccccc2c1C(=O)N1CCN(C2CCN(C(=O)OC(C)C)CC2)CC1
IC50 (HepG2): 208 nM
IC50 (Acetyl-CoA carboxylase [2]): 28 nM
remaining at 0.25 h [3]: 3%

CCNC(=O)Nc1sc2ccccc2c1C(=O)N1CCN(C2CCN(C(=O)OC3CCCC3)CC2)CC1
IC50 (HepG2): 512 nM
IC50 (Acetyl-CoA carboxylase [2]): 52 nM

CCNC(=O)Nc1sc2ccccc2c1C(=O)N1CCN(C2CCN(C(=O)OC3CCCCC3)CC2)CC1
IC50 (HepG2): 635 nM
IC50 (Acetyl-CoA carboxylase [2]): 76 nM

CCNC(=O)Nc1sc2ccccc2c1C(=O)N1CCN(C2CCN(C(=O)OC(C)(C)C)CC2)CC1
IC50 (HepG2): 79 nM
remaining at 3 h [4]: 23%
IC50 (Acetyl-CoA carboxylase [2]): 24 nM

CCNC(=O)Nc1sc2ccccc2c1C(=O)N1CCN(C2CCN(C(=O)NC(C)(C)C)CC2)CC1
IC50 (HepG2): 775 nM
IC50 (Acetyl-CoA carboxylase [2]): 119 nM

CCNC(=O)Nc1sc2ccccc2c1C(=O)N1CCN(C2CCN(C(=O)OC(C)(C)CF)CC2)CC1
IC50 (HepG2): 61 nM
remaining at 3 h [4]: 98%
IC50 (Acetyl-CoA carboxylase [2]): 17 nM
remaining at 0.25 h [3]: 3%

CCNC(=O)Nc1sc2ccccc2c1C(=O)N1CCN(C2CCN(C(=O)OC(C)(C)C(F)(F)F)CC2)CC1
IC50 (HepG2): 81 nM
remaining at 3 h [4]: 100%
IC50 (Acetyl-CoA carboxylase [2]): 31 nM
remaining at 0.25 h [3]: 5%

CCNC(=O)Nc1sc2ccc(C)cc2c1C(=O)N1CCN(C2CCN(C(=O)OC(C)C)CC2)CC1
IC50 (HepG2): 254 nM
IC50 (Acetyl-CoA carboxylase [2]): 32 nM
remaining at 0.25 h [3]: 3%

CCNC(=O)Nc1sc2cc(C)ccc2c1C(=O)N1CCN(C2CCN(C(=O)OC(C)C)CC2)CC1
IC50 (HepG2): 628 nM
IC50 (Acetyl-CoA carboxylase [2]): 60 nM
remaining at 0.25 h [3]: 77%

CCNC(=O)Nc1sc2cc(C)ccc2c1C(=O)N1CCN(C2CCN(C(=O)OC(C)(C)CF)CC2)CC1
IC50 (HepG2): 73 nM
IC50 (Acetyl-CoA carboxylase [2]): 32 nM
remaining at 0.25 h [3]: 84%

CCNC(=O)Nc1sc2cc(C(F)(F)F)ccc2c1C(=O)N1CCN(C2CCN(C(=O)OC(C)(C)C(F)(F)F)CC2)CC1
IC50 (Acetyl-CoA carboxylase [2]): 98 nM
remaining at 0.25 h [3]: 7%

CCNC(=O)Nc1sc2cc(F)ccc2c1C(=O)N1CCN(C2CCN(C(=O)OC(C)(C)C(F)(F)F)CC2)CC1
IC50 (Acetyl-CoA carboxylase [2]): 62 nM
remaining at 0.25 h [3]: 17%

CCNC(=O)Nc1sc2cc(Cl)ccc2c1C(=O)N1CCN(C2CCN(C(=O)OC(C)(C)C(F)(F)F)CC2)CC1
IC50 (Acetyl-CoA carboxylase [2]): 38 nM
remaining at 0.25 h [3]: 51%

CCNC(=O)Nc1sc2cc(OC)ccc2c1C(=O)N1CCN(C2CCN(C(=O)OC(C)(C)C(F)(F)F)CC2)CC1
IC50 (HepG2): 67 nM
IC50 (Acetyl-CoA carboxylase [2]): 27 nM
remaining at 0.25 h [3]: 29%

CCNC(=O)Nc1sc2cccnc2c1C(=O)N1CCN(C2CCN(C(=O)OC(C)(C)C(F)(F)F)CC2)CC1
IC50 (HepG2): 49 nM
IC50 (Acetyl-CoA carboxylase [2]): 12 nM
remaining at 0.25 h [3]: 13%

CCNC(=O)Nc1sc2ccncc2c1C(=O)N1CCN(C2CCN(C(=O)OC(C)(C)C(F)(F)F)CC2)CC1
IC50 (Acetyl-CoA carboxylase [2]): 117 nM

CCNC(=O)Nc1sc2cnccc2c1C(=O)N1CCN(C2CCN(C(=O)OC(C)(C)C(F)(F)F)CC2)CC1
IC50 (HepG2): 152 nM
IC50 (Acetyl-CoA carboxylase [2]): 41 nM
remaining at 0.25 h [3]: 67%

CCNC(=O)Nc1sc2ncccc2c1C(=O)N1CCN(C2CCN(C(=O)OC(C)(C)C(F)(F)F)CC2)CC1
IC50 (HepG2): 67 nM
IC50 (Acetyl-CoA carboxylase [2]): 45 nM
remaining at 0.25 h [3]: 3%

CCNC(=O)Nc1sc2ccccc2c1C(=O)N1CCN(C2CCN(C(=O)C3CCN(C(C)=O)CC3)CC2)CC1.O=C(O)/C=C\C(=O)O
IC50 (Acetyl-CoA carboxylase [2]): 74 nM

CCNC(=O)Nc1sc2ccccc2c1C(=O)N1CCN(C2CCN(C(=O)C3CCCC3)CC2)CC1.O=C(O)/C=C\C(=O)O
IC50 (HepG2): 309 nM
IC50 (Acetyl-CoA carboxylase [2]): 49 nM
